Reference: ChEMBL document CHEMBL1140339, “Spiro and dispiro-1,2,4-trioxolanes as antimalarial peroxides: charting a workable structure-activity relationship using simple prototypes” (J Med Chem, 2005)

Tests used:
[1] = system: Mus musculus; experiment: Survival of mice to 30-day postinfection with Plasmodium berghei upon 10 mg/kg upon subcutaneous dose was determined; assay type: functional
Procedure, shortened: (§1)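 P. berghei-infected MORO mice, groups of three, treated 1 day postinfection with a single dose (100 or 10 mg/kg, po or sc) dissolved or suspended in 3% ethanol/7% Tween-80. Activity is percent reduction in parasitemia on day 3 postinfection versus untreated controls. Survival time is compared with an untreated control group. Individual measurements generally differed by less than 10%.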

[2] = system: Mus musculus; experiment: Antimalarial activity (10 mg/kg, subcutaneously) given 1 day post infection of mice (Mus musculus) with Plasmodium berghei is its ability to reduce parasitemia on day 3 post infection; assay type: functional; procedure, shortened: as §1
[3] = system: Mus musculus; experiment: Effective dose required to reduce the parasitemia in mice when compound administered with SSV after 3 day postinfection; assay type: functional
[4] = Volume distribution after intravenous administration of 10 mg/kg; settings: rat, in vivo
[5] = Plasma half life period after intravenous administration ( 10 mg/kg ); settings: rat
[6] = Plasma clearance after intravenous administration of 10 mg/kg; settings: rat
[7] = system: Mus musculus; experiment: Effective dose required to reduce the parasitemia in mice when compound administered with Tween-80 after 3 day postinfection; assay type: functional
[8] = Bioavailability obtained after oral administration of 30 mg/kg (n=1); assay type: ADME, organism-based, Mus musculus; settings: in vivo
Procedure, shortened: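 Conscious, free-moving rats (n = 3 per group) were jugular- and carotid-cannulated the day before dosing under isoflurane, then fasted overnight. The iv dose was a 5 min jugular infusion in aqueous 0.1 M Captisol (10, 20 or 30 mg/kg). The oral dose was given by gavage as a suspension in 0.5% CMC/0.4% polysorbate 80/0.5% benzyl alcohol/0.9% NaCl (30, 50 or 80 mg/kg). Carotid blood was sampled over 7 h and plasma was obtained by centrifugation.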

[9] = system: Mus musculus; experiment: Survival of mice to 30-day postinfection with Plasmodium berghei upon 10 mg/kg peroral dose was determined; assay type: functional; settings: route oral; procedure, shortened: as §1
[10] = species: Mus musculus; experiment: Effective dose required to reduce the parasitemia in mice by suppressive test after 4 day postinfection; assay type: functional
Procedure, shortened: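 Peters 4-day suppressive test in P. berghei-infected mice with multiple daily oral doses. ED50/ED90 are given in (mg/kg)/day.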

[11] = Volume distribution after intravenous administration of 20 mg/kg; settings: rat, in vivo, read-out: Vd
[12] = Plasma half life period after intravenous administration ( 20 mg/kg ); settings: rat
[13] = Plasma clearance after intravenous administration of 20 mg/kg; settings: rat

Row | Structure (SMILES) | Survival [1] [days] | Reduction [2] [%] | ED90 [3] | Vd [4] [L/kg] | half-life [5] [h] | clearance [6] [mL/min/kg] | ED90 [7] | bioavailability [8] [%] | Survival [9] [days] | ED90 [10] | Vd [11] [L/kg] | half-life [12] [h] | clearance [13] [mL/min/kg]
1 | c1ccc(C2CCC3(CC2)OOC2(O3)C3CC4CC(C3)CC2C4)cc1 (stereo not drawn) | 17.1 | 99.92 | 5.7 (mg/kg)/day | 5 | 1.62 | 33 | 3.2 (mg/kg)/day | 9.5 | 12.6 | 2.6 (mg/kg)/day |  |  | 
2 | C[C@H]1[C@@H](O)O[C@@H]2O[C@@]3(C)CC[C@H]4[C@H](C)CC[C@@H]1[C@@]24OO3 [ARTENIMOL] |  |  |  |  |  |  |  |  |  |  | 3 | 0.433 | 72
